In paper PMC12749109 (Nature Communications, 2025):
Entries after “also recorded” stand apart in the source; their conditions may differ.

Experiments:
Gnaq = test: 2% DSS colitis in Gnaq cKO mice, overall; assay type: in vivo, mouse; details: Gnaq cKO (gut epithelial) mice, vs AAV control mice
Summary of the method: (§1)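 Male Arrb2fl/fl or Gnaqfl/fl mice (7–8 weeks) were fasted overnight, anaesthetised, and given 100 μL AAV8-Vil-cre or AAV8-Vil-null (1E+11 vg/mL) by catheter 4 cm into the colon. One week later they received 2% DSS in drinking water for 7 days. Read-outs were body weight, DAI, colon length, H&E, serum IL-6/IL-1β ELISA, and colonic Il6/Tnf/Il1b/Tgfb1/Tjp1/Ocln mRNA.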

Caco2 cells = test: RT-qPCR cytokine expression, Caco2 cell inflammation model; assay type: cell-based, human; details: IL-1β + TNF-α
GALR1 [1] = test: CRE-luc luciferase; assay type: cell-based; details: HEK293, GALR1, luciferase, 12 h
Summary of the method: (§2)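 HEK293 cells were transfected (Lipofectamine) with empty pcDNA3.1 or GALR plasmid (2 μg) plus CRE, NFAT-RE or SRE luciferase reporter. After 36 h, medium was replaced with serum-free medium containing test peptide, diluted in DMEM from a 1 mM water stock, for 12 h. Luciferase was read 48 h post-transfection. Technical triplicate; mean ± SD; 37 °C, 5% CO2.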

GALR2 [2] = test: CRE-luc luciferase; assay type: cell-based; details: HEK293, GALR2, luciferase, 12 h
Summary of the method: as §2

GALR3 [3] = test: CRE-luc luciferase; assay type: cell-based; details: HEK293, GALR3, luciferase, 12 h
Summary of the method: as §2

GALR2 [4] = test: G protein versus β-arrestin2 signaling bias at GALR2; assay type: cell-based
hGALR2 = test: G protein pathway activation, HEK293 luciferase; assay type: cell-based; details: human GALR2, vs cGAL53
Summary of the method: as §2

mGALR2 mutants = test: Tango β-arrestin2 recruitment, binding-site mutants; assay type: cell-based, mouse
colon transcriptome = test: RNA-seq of colon tissue, DSS-induced colitis mice; assay type: in vivo; details: mouse colon
Summary of the method: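 Total RNA was extracted from mouse colon with Trizol, sequenced on BGIseq500 and mapped to the mouse genome. Data were analysed in R and reported as mean ± SEM.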

GALR1 [5] = test: SRE-luc luciferase; assay type: cell-based; details: HEK293, GALR1, luciferase, 12 h
Summary of the method: as §2

mGALR2 = test: G protein pathway activation, HEK293 luciferase; assay type: cell-based; details: mouse GALR2, vs cGAL53
Summary of the method: as §2

DSS-induced colitis = DSS-induced colitis in wild-type mice, overall therapeutic efficacy; assay type: in vivo, mouse; details: chicken and mouse colitis models, overall statement
GALR3 [6] = test: SRE-luc luciferase; assay type: cell-based; details: HEK293, GALR3, luciferase, 12 h
Summary of the method: as §2

GALR1 [7] = test: NFAT-luc luciferase; assay type: cell-based; details: HEK293, GALR1, luciferase, 12 h
Summary of the method: as §2

GALR3 [8] = test: NFAT-luc luciferase; assay type: cell-based; details: HEK293, GALR3, luciferase, 12 h
Summary of the method: as §2

GALR2 [9] = test: NFAT-luc luciferase; assay type: cell-based; details: HEK293, GALR2, luciferase, 12 h
Summary of the method: as §2

ARRB2 = test: 2% DSS colitis in Arrb2 cKO mice, overall; assay type: in vivo, mouse; details: Arrb2 cKO (gut epithelial) mice, vs AAV control mice
Summary of the method: as §1

[10] = Tolerability of peptide alone in healthy male mice, overall; assay type: in vivo, mouse; details: daily i.p. for six consecutive days
Summary of the method: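 Healthy male mice received daily i.p. test peptide for six consecutive days alongside a saline-injected control group. Body weight, water intake, food intake and colon length were recorded.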

[11] = tested on: DSS-induced intestinal inflammation; assay type: in vivo, chicken
Summary of the method: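 Forty 21-day-old male yellow-feathered broilers were split into control, DSS and two peptide groups under 24 h light, with free food and water. DSS groups were gavaged with […] of 4% DSS daily from day 21 to 29. Treated birds got 100 μL of 50 μM peptide i.p. daily. TNF-α, IL-1β and IL-6 were measured by ELISA in jejunum/ileum homogenates (1:9 w/v ice-cold PBS, pH 7.4; 5000 × g, 10 min, 4 °C).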

GALR2 [12] = test: SRE-luc luciferase; assay type: cell-based; details: HEK293, GALR2, luciferase, 12 h
Summary of the method: as §2

GALR3 [13] = details: cited from earlier work
TNBS-induced colitis = details: rat acute TNBS colitis; cited from earlier work
GALR1 [14] = details: cited from earlier work
GALR2 [15] = details: cited from earlier work

GWTLNSAGYLLGPHAVDNHRSFNDKHGFT-NH2 [cGAL29]
ability to alleviate weight loss, colon shortening, intestinal damage, inflammation (Gnaq): significantly reduced | concentration giving (similar) anti-inflammatory effect (Caco2 cells): 10 µM | expression of Il6, Il23 and Tgfb1 induced by IL-1β and TNF-α (Caco2 cells; RT-qPCR): reduced | Gs (CRE-luc) activation (GALR1 [1]): not GALR1 | Gs (CRE-luc) activation (GALR2 [2]): more robust activation; also recorded: can activate | Gs (CRE-luc) activation (GALR3 [3]): can activate | bias at GALR2 (GALR2 [4]): G protein- | G protein activation / ARRB2 recruitment via GALR2 (GALR2 [4]; GALR2, overall statement): stronger activation of G protein signaling pathways via GALR2 | activation of G protein pathways (hGALR2): more strongly than cGAL53 | β-arrestin2 recruitment after mutation of predicted unique binding sites (mGALR2 mutants): affected | DSS-changed pathways (KEGG) (colon transcriptome): significantly modulated | expression levels of immune-related genes (colon transcriptome): significantly reduced | Gi (SRE-luc) activation (GALR1 [5]): not GALR1 | activation of G protein pathways (mGALR2): more strongly than cGAL53 | alleviation of colitis / intestinal inflammation, overall (DSS-induced colitis): alleviated intestinal inflammation symptoms in mouse colitis induced by DSS and TNBS | Gi (SRE-luc) activation (GALR3 [6]): can activate | Gq (NFAT-luc) activation (GALR1 [7]): not GALR1 | Gq (NFAT-luc) activation (GALR3 [8]): can activate | Gq (NFAT-luc) activation (GALR2 [9]): more robust activation; also recorded: can activate | therapeutic effects (weight loss, colon shortening, intestinal damage, inflammation) (ARRB2): significantly diminished; also recorded: negated the therapeutic effects | body weight, water and food intake, colon length (tolerability) [10]: neither peptide affected body weight, water, and food intake, nor colon length, indicating good tolerability | IBD-related symptoms in DSS-treated chickens ([11]; chicken, 4% DSS oral gavage, daily i.p. peptide): ameliorated IBD-related symptoms in chickens, manifested as reductions of body weight loss, intestinal bleeding points and tissue damage | expression of colonic inflammatory factors induced by DSS ([11]; chickens): reduced the expression of colonic inflammatory factors | Gi (SRE-luc) activation (GALR2 [12]): can activate

galanin: biologically active neuropeptide of 29/30 amino acids, cited literature
affinity (GALR3 [13]): lower affinity | severity of colonic damage and inflammatory responses (TNBS-induced colitis): decreases inflammatory responses; also recorded: reduce the severity of colonic damage and inflammatory responses | affinity (GALR1 [14]): high affinity | affinity (GALR2 [15]): high affinity
